Square brackets hold non-standard residues; d marks the D form. Peptide text beside a SMILES is read from it. * marks the point of attachment. ξ: configuration not given here. Bip = N[C@@H](Cc1ccc(-c2ccccc2)cc1)C(=O)O; Phe(4-NH2) = Nc1ccc(C[C@H](N)C(=O)O)cc1; Cbz = O=C(OCc1ccccc1)*; ξPip = O=C(O)C1CCCCN1
Tests used:
Homo sapiens [1] = species: Homo sapiens; experiment: Selectivity ratio of Ki for recombinant cathepsin-B (unknown origin) to Ki for recombinant cathepsin-L (unknown origin)
Method in brief: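 Selectivity factor FB = Ki(CatB)/Ki(CatL). Both Ki values come from kinetic runs with the recombinant enzymes, each using at least three inhibitor concentrations in duplicate.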

Cathepsin B = Cathepsin B (Homo sapiens, UniProt P07858); experiment: Inhibition of recombinant cathepsin-B (unknown origin) using Z-Arg-Arg-AMC as substrate by fluorescence assay
Method in brief: (§1)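 Kinetic assay with recombinant enzyme. Peptide amide stock concentrations were set by amino-acid analysis. Ki was derived from at least three inhibitor concentrations, each measured in duplicate.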

Procathepsin L = Procathepsin L (Homo sapiens, UniProt P07711); experiment: Inhibition of recombinant cathepsin-L (unknown origin) using Z-Phe-Arg-AMC as substrate by fluorescence assay; method in brief: as §1
Sequence of Procathepsin L (P07711 whole entry): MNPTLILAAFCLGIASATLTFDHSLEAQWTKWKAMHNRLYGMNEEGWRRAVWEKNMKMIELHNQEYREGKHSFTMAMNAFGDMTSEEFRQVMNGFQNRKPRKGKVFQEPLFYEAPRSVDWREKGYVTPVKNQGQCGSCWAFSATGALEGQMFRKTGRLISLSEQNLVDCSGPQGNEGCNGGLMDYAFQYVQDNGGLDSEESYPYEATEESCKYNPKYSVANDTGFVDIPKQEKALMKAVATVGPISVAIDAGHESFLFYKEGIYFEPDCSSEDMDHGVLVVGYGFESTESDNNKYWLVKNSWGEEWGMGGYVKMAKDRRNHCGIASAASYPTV

Homo sapiens [2] = species: Homo sapiens; experiment: Selectivity ratio of Ki for recombinant cathepsin-K (unknown origin) to Ki for recombinant cathepsin-L (unknown origin)
Method in brief: (§2)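 FK = Ki(CatK)/Ki(CatL) and FS = Ki(CatS)/Ki(CatL). Each Ki comes from recombinant enzyme kinetics over a minimum of four inhibitor concentrations, each measured in duplicate.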

Homo sapiens [3] = species: Homo sapiens; experiment: Selectivity ratio of Ki for recombinant cathepsin-S (unknown origin) to Ki for recombinant cathepsin-L (unknown origin); method in brief: as §2
Cathepsin K = molecular target: T1, Cathepsin K (Homo sapiens, UniProt P43235); experiment: Inhibition of recombinant cathepsin-K (unknown origin) using Z-Phe-Arg-AMC as substrate by fluorescence assay
T1 sequence (P43235 whole entry): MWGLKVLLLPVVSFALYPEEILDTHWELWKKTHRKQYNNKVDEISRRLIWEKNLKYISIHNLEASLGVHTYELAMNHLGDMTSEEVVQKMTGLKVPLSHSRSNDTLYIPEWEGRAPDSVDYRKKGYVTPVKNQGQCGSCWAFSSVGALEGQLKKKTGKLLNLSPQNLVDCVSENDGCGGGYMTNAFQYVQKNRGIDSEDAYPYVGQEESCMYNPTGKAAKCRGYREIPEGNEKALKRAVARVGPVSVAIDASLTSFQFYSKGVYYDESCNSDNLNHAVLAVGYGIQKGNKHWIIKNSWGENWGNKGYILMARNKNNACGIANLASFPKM
Method in brief: (§3)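 Recombinant enzyme kinetics. Inhibitor stocks were quantified by amino-acid analysis. Ki was obtained from a minimum of four inhibitor concentrations, each run in duplicate.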

Cathepsin S = Cathepsin S (Homo sapiens, UniProt P25774); experiment: Inhibition of recombinant cathepsin-S (unknown origin) using Z-Val-Arg-AMC as substrate by fluorescence assay; method in brief: as §3
Sequence of Cathepsin S (P25774 whole entry): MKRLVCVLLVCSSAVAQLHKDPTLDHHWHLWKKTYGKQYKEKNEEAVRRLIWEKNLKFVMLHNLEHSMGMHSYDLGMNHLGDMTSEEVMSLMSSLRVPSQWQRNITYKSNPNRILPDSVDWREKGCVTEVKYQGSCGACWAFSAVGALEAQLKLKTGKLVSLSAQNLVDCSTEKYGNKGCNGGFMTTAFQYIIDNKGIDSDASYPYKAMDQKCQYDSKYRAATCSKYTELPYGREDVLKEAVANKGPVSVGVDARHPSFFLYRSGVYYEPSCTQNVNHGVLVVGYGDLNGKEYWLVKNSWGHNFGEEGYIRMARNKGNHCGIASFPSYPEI

| SMILES | Ratio Ki (Homo sapiens [1]) | Ki (Cathepsin B) | Ki (Procathepsin L) | Ratio Ki (Homo sapiens [2]) | Ratio Ki (Homo sapiens [3]) | Ki (Cathepsin K) | Ki (Cathepsin S) |
| --- | --- | --- | --- | --- | --- | --- | --- |
| NCCCC[C@H](NC(=O)[C@H](Cc1ccccc1)NC(=O)C1=CCCC1)C(N)=O | 80 | 623 µM | 7.8 µM |  |  |  |  |
| CC(=O)Oc1ccc(C(=O)N[C@@H](Cc2ccccc2)C(=O)N[C@@H](CCCCN)C(N)=O)cc1 | 272 | 706 µM | 2.6 µM |  |  |  |  |
| NCCCC[C@H](NC(=O)[C@H](Cc1ccccc1)NC(=O)OCc1ccccc1)C(N)=O | 810 | 3410 µM | 4.2 µM | 11 | 13 | 47 µM | 56 µM |
| NCCCC[C@H](NC(=O)[C@H](Cc1ccc(-c2cccc(N)c2)cc1)NC(=O)OCc1ccccc1)C(N)=O | 21 | 38 µM | 1.8 µM |  |  |  |  |
| CSCC[C@H](NC(=O)[C@H](Cc1ccccc1)NC(=O)OCc1ccccc1)C(N)=O (Cbz-Phe-Met-NH2) | 111 | 7100 µM | 64 µM |  |  |  |  |
| NCCCC[C@H](NC(=O)[C@H](Cc1ccccc1)NC(=O)c1ccccn1)C(N)=O | 15 | 80 µM | 5.5 µM |  |  |  |  |
| CC(C)[C@H](NC(=O)[C@H](Cc1ccccc1)NC(=O)OCc1ccccc1)C(N)=O (Cbz-Phe-Val-NH2) |  |  | 17 µM |  |  |  |  |
| CNCCCC[C@H](NC(=O)[C@H](Cc1ccccc1)NC(=O)OCc1ccccc1)C(N)=O | 595 | 1550 µM | 2.6 µM |  |  |  |  |
| NC(=O)[C@H](N)NC(=O)[C@H](Cc1ccccc1)NC(=O)OCc1ccccc1 |  |  | 28 µM |  |  |  |  |
| NCCCC[C@H](NC(=O)[C@H](Cc1c[nH]c2ccccc12)NC(=O)OCc1ccccc1)C(N)=O (Cbz-Trp-Lys-NH2) | 24 | 100 µM | 4.2 µM |  |  |  |  |
| CN(C)c1ccc(C(=O)N[C@@H](Cc2ccccc2)C(=O)N[C@@H](CCCCN)C(N)=O)cc1 | 9 | 26 µM | 2.9 µM |  |  |  |  |
| NCCCC[C@H](NC(=O)[C@H](Cc1ccccc1)NC(=O)CCc1ccc(O)cc1)C(N)=O | 54 | 135 µM | 2.5 µM |  |  |  |  |
| CC(C)C[C@H](NC(=O)[C@H](Cc1ccccc1)NC(=O)OCc1ccccc1)C(N)=O (Cbz-Phe-Leu-NH2) | 310 | 4340 µM | 14 µM |  |  |  |  |
| N=C(N)NCCC[C@H](NC(=O)OCc1ccccc1)C(=O)N[C@@H](Cc1ccccc1)C(=O)N[C@@H](CCCCN)C(N)=O (Cbz-Arg-Phe-Lys-NH2) | 1760 | 1300 µM | 0.74 µM | 198 | 11 | 147 µM | 8.5 µM |
| NCCCC[C@H](NC(=O)[C@H](Cc1ccccc1)NC(=O)c1ccc(-c2ccccc2)cc1)C(N)=O | 9 | 84 µM | 9 µM |  |  |  |  |
| NCCCC[C@H](NC(=O)[C@H](Cc1c[nH]cn1)NC(=O)OCc1ccccc1)C(N)=O (Cbz-His-Lys-NH2) | 18 | 56 µM | 3.1 µM |  |  |  |  |
| NCCCC[C@H](NC(=O)[C@H](Cc1ccc(O)cc1)NC(=O)OCc1ccccc1)C(N)=O (Cbz-Tyr-Lys-NH2) | 96 | 135 µM | 1.4 µM |  |  |  |  |
| Cc1ccc(-c2ccc(C[C@H](NC(=O)OCc3ccccc3)C(=O)N[C@@H](CCCCN)C(N)=O)cc2)cc1 | 66 | 113 µM | 1.7 µM |  |  |  |  |
| NCCCC[C@H](NC(=O)[C@H](Cc1ccccc1)NC(=O)c1ccc(Br)cc1)C(N)=O | 113 | 261 µM | 2.3 µM |  |  |  |  |
| N=C(N)NCCC[C@H](NC(=O)[C@H](Cc1ccccc1)NC(=O)OCc1ccccc1)C(N)=O (Cbz-Phe-Arg-NH2) | 12 | 349 µM | 28 µM |  |  |  |  |
| Cc1cccc(C)c1C(=O)N[C@@H](Cc1ccccc1)C(=O)N[C@@H](CCCCN)C(N)=O | 169 | 3390 µM | 20 µM |  |  |  |  |
| NCCCC[C@H](NC(=O)[C@H](Cc1ccccc1)NC(=O)[C@H](Cc1c[nH]c2ccccc12)NC(=O)OCc1ccccc1)C(N)=O (Cbz-Trp-Phe-Lys-NH2) | 2140 | 835 µM | 0.39 µM | 1640 | 51 | 639 µM | 20 µM |
| NC(=O)[C@H](Cc1c[nH]cn1)NC(=O)[C@H](Cc1ccccc1)NC(=O)OCc1ccccc1 (Cbz-Phe-His-NH2) |  |  | 14 µM |  |  |  |  |

| SMILES | Ratio Ki (Homo sapiens [1]) | Ki (Cathepsin B) | Ki (Procathepsin L) | Ratio Ki (Homo sapiens [2]) | Ratio Ki (Homo sapiens [3]) | Ki (Cathepsin K) | Ki (Cathepsin S) |
| --- | --- | --- | --- | --- | --- | --- | --- |
| NCCCC[C@H](NC(=O)[C@H](Cc1ccccc1)NC(=O)c1ccc(N)nc1)C(N)=O | 30 | 148 µM | 5 µM |  |  |  |  |
| NCCCC[C@H](NC(=O)[C@H](Cc1ccc(-c2cccs2)cc1)NC(=O)OCc1ccccc1)C(N)=O | 325 | 39 µM | 0.12 µM | 200 | 233 | 24 µM | 28 µM |
| NCCCC[C@H](NC(=O)[C@H](Cc1ccccc1)NC(=O)[C@H](CCC(N)=O)NC(=O)OCc1ccccc1)C(N)=O (Cbz-Gln-Phe-Lys-NH2) | 506 | 3550 µM | 7 µM |  |  |  |  |
| NCCCC[C@H](NC(=O)[C@H](Cc1ccccc1)NC(=O)c1c(F)c(F)c(F)c(F)c1F)C(N)=O | 20 | 134 µM | 6.8 µM |  |  |  |  |
| NC(=O)[C@H](Cc1ccc(N)cc1)NC(=O)[C@H](Cc1ccccc1)NC(=O)OCc1ccccc1 (Cbz-Phe-[Phe(4-NH2)]-NH2) | 107 | 2790 µM | 26 µM |  |  |  |  |
| C[C@H](NC(=O)[C@H](Cc1ccccc1)NC(=O)OCc1ccccc1)C(N)=O |  |  | 16 µM |  |  |  |  |
| NCCCC[C@H](NC(=O)[C@H](Cc1ccc(-c2cccc(Cl)c2)cc1)NC(=O)OCc1ccccc1)C(N)=O | 34 | 58 µM | 1.7 µM |  |  |  |  |
| NCCCC[C@H](NC(=O)[C@H](Cc1ccccc1)NC(=O)c1ccc2ccccc2c1)C(N)=O | 301 | 301 µM | 1 µM |  |  |  |  |
| NCCCC[C@H](NC(=O)[C@H](Cc1ccc(-c2ccccc2)cc1)NC(=O)OCc1ccccc1)C(N)=O (Cbz-[Bip]-Lys-NH2) | 32 | 77 µM | 2.4 µM |  |  |  |  |
| NCCCC[C@H](NC(=O)[C@H](Cc1ccccc1)NC(=O)[C@H](CCCCN)NC(=O)OCc1ccccc1)C(N)=O (Cbz-Lys-Phe-Lys-NH2) | 1680 | 1490 µM | 0.89 µM | 319 | 46 | 284 µM | 41.1 µM |
| NC(=O)[C@H](CCCC(N)O)NC(=O)[C@H](Cc1ccccc1)NC(=O)OCc1ccccc1 (stereo partly specified) | 64 | 1730 µM | 27 µM |  |  |  |  |
| CC(C)(C)c1ccc(C(=O)N[C@@H](Cc2ccccc2)C(=O)N[C@@H](CCCCN)C(N)=O)cc1 | 312 | 312 µM | 1 µM |  |  |  |  |
| NCCCC[C@H](NC(=O)[C@H](Cc1ccccc1)NC(=O)c1cc([N+](=O)[O-])ccc1Cl)C(N)=O | 651 | 1760 µM | 2.7 µM |  |  |  |  |
| NCCCC[C@H](NC(=O)[C@H](Cc1ccc(-c2ccc(-c3ccccc3)cc2)cc1)NC(=O)OCc1ccccc1)C(N)=O | 28 | 74 µM | 2.6 µM |  |  |  |  |
| Cc1ccccc1-c1ccc(C[C@H](NC(=O)OCc2ccccc2)C(=O)N[C@@H](CCCCN)C(N)=O)cc1 | 11 | 245 µM | 23 µM |  |  |  |  |
| NCCCC[C@H](NC(=O)[C@H](Cc1ccccc1)NC(=O)CCc1ccccc1)C(N)=O | 636 | 2040 µM | 3.2 µM |  |  |  |  |
| CC(=O)Oc1cccc(C(=O)N[C@@H](Cc2ccccc2)C(=O)N[C@@H](CCCCN)C(N)=O)c1 | 425 | 1020 µM | 2.4 µM |  |  |  |  |
| NCCCC[C@H](NC(=O)[C@H](Cc1ccccc1)NC(=O)C1CCCCN1)C(N)=O (stereo partly drawn) (H-[ξPip]-Phe-Lys-NH2) | 8.4 | 51 µM | 6.1 µM |  |  |  |  |
| NCCC[C@H](NC(=O)[C@H](Cc1ccccc1)NC(=O)OCc1ccccc1)C(N)=O | 703 | 2460 µM | 3.5 µM |  |  |  |  |
| Cc1cccc(-c2ccc(C[C@H](NC(=O)OCc3ccccc3)C(=O)N[C@@H](CCCCN)C(N)=O)cc2)c1 | 156 | 389 µM | 2.5 µM |  |  |  |  |
| CC(C)C[C@H](NC(=O)OCc1ccccc1)C(=O)N[C@@H](Cc1ccccc1)C(=O)N[C@@H](CCCCN)C(N)=O (Cbz-Leu-Phe-Lys-NH2) | 2630 | 1180 µM | 0.45 µM | 473 | 27 | 213 µM | 12 µM |
| NCCCC[C@H](NC(=O)[C@H](Cc1ccccc1)NC(=O)c1ccnc(-c2cc(C(=O)O)ccn2)c1)C(N)=O | 187 | 860 µM | 4.6 µM |  |  |  |  |

Reference: ChEMBL document CHEMBL2380300, “Identification of new peptide amides as selective cathepsin L inhibitors: the first step towards selective irreversible inhibitors?” (Bioorg Med Chem Lett, 2013)
